Results published in publication PMC4804314 (Pharmacology Research & Perspectives, 2016).

Key:
rat hepatocytes = assay: Metabolism in cultured rat hepatocytes; assay type: in vitro ADME; conditions: 1 and 10 µg/mL, up to 24 h
[1] = test system: sandwich‐cultured mouse (NMRI) hepatocytes; assay: Hepatobiliary disposition in sandwich-cultured mouse hepatocytes; assay type: in vitro ADME; conditions: for BEI / CLbiliary / Intracellular concentration / Cellular accumulation Avg. / Total accumulation Avg.: 20 min; for Cellular accumulation Avg. / Total accumulation Avg.: mean ± SD of triplicate wells
[2] = test system: human suspension hepatocytes; assay: Uptake into human suspension hepatocytes; assay type: in vitro ADME
Procedure, shortened: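 Cryopreserved human hepatocytes in suspension, transporter function verified by the supplier. Test compound was applied at 10 μmol/L, 250 μmol/L and 10 mmol/L for 1 to 30 or 90 min. Cells were separated from buffer by the oil-layer method, and drug in both compartments was quantified over time by LC/MS/MS. Nonspecific transporter inhibition used rifampicin 20 μmol/L, cyclosporine A 20 μmol/L and quinidine 100 μmol/L.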

[3] = Physicochemical properties
[4] = test system: sandwich‐cultured human hepatocytes; assay: Hepatobiliary disposition in sandwich-cultured human hepatocytes; assay type: in vitro ADME
Procedure, shortened: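 Sandwich-cultured human hepatocytes from three donor liver preparations, cultured 6 days. [14C]-test compound was applied at 10 and 250 μmol/L, with [3H]-taurocholate as transporter-function control and LDH release as cytotoxicity check. Radioactivity was read by LSC. Accumulation is mean ± SD of triplicate wells. BEI, CLbiliary, intracellular concentration and Cic/Cec were derived.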

[5] = 10 μM, donor 1, 20 min, mean ± SD of triplicate wells
[6] = 10 μM, donor 2, 20 min, mean ± SD of triplicate wells
[7] = 10 μM, donor 3, 20 min, mean ± SD of triplicate wells
[8] = 10 μM, mean ± standard error of 3 donors, 20 min

Question: With `CC(C)[C@H]1C(=O)N[C@@H](CCCN=C(N)N)C(=O)NCC(=O)N[C@@H](CC(=O)O)C(=O)N[C@H](Cc2ccccc2)C(=O)N1C` [cilengitide, cyclo‐(Asp‐D‐Phe‐N‐MeVal‐Arg‐Gly)] as the compound, how does the “metabolism by cultured hepatocytes” value (rat hepatocytes) read?
Answer: Its value is “poorly metabolized”.

Question: What about the uptake into hepatocytes [1] of the same compound?
Answer: The uptake into hepatocytes was “fairly robust”.

Question: What about the BEI ([1]; 10 μmol/L) of the same compound?
Answer: Its BEI is 29.3%.

Question: And the CLbiliary ([1]; 10 μmol/L)?
Answer: The CLbiliary was 1010 mL/day/kg.

Question: And the Intracellular concentration ([1]; 10 μmol/L)?
Answer: Its Intracellular concentration is 4.13 µM.

Question: What about the “Cellular accumulation Avg.” value ([1]; 10 μmol/L) of the same compound?
Answer: Its value is 33.3 ± 1.4 pmol/mg.

Question: What about the “Total accumulation Avg.” value ([1]; 10 μmol/L) of the same compound?
Answer: Its value is 47.1 ± 1.7 pmol/mg.

Question: What about the BEI ([1]; 250 μmol/L) of the same compound?
Answer: The BEI was 43.3%.

Question: And the CLbiliary ([1]; 250 μmol/L)?
Answer: The CLbiliary was 3950 mL/day/kg.

Question: What about the Intracellular concentration ([1]; 250 μmol/L) of the same compound?
Answer: Its Intracellular concentration is 219 µM.

Question: And the “Cellular accumulation Avg.” value ([1]; 250 μmol/L)?
Answer: Its value is 1768 ± 14 pmol/mg.

Question: And the “Total accumulation Avg.” value ([1]; 250 μmol/L)?
Answer: The value was 3115 ± 32 pmol/mg.

Question: And the “biliary efflux (BEI)” value ([1]; 10 and 250 μmol/L)?
Answer: The value was 30–40%.

Question: And the “intracellular concentration (Cic)” value ([1]; exposure 10 μmol/L)?
Answer: The value was 4.13 µmol/L.

Question: What about the “intracellular concentration (Cic)” value ([1]; exposure 250 μmol/L) of the same compound?
Answer: The value was 219 µmol/L.

Question: And the “active uptake in human hepatocytes” value [2]?
Answer: The value was “no active uptake”.

Question: And the “dependency of uptake on drug concentration” value ([2]; 10 μmol/L, 250 μmol/L and 10 mmol/L)?
Answer: Its value is “no clear dependency on drug concentration”.

Question: And the “effect of inhibitor cocktail on distribution into hepatocytes” value ([2]; 20 μmol/L rifampicin, 20 μmol/L cyclosporine A, 100 μmol/L quinidine)?
Answer: Its value is “no relevant inhibition”.

Question: And the “time after which distribution into hepatocytes was almost complete” value ([2]; human suspension hepatocytes)?
Answer: The value was 1 to 4 min.

Question: And the “uptake into human hepatocytes” value ([2]; suspension, 10 μmol/L, 250 μmol/L and 10 mmol/L)?
Answer: The value was “minor”.

Question: And the solubility [3]?
Answer: The solubility was “high”.

Question: And the “partition coefficient Po/w” value ([3]; octanol–water)?
Answer: The value was 0.0096.

Question: What about the “biliary efflux (as determined by BEI and CLbil)” value [4] of the same compound?
Answer: The value was “negligible”.

Question: And the BEI ([4]; 10 μM, donor 1, 20 min)?
Answer: Its BEI is 2.42%.

Question: What about the CLbiliary ([4]; 10 μM, donor 1, 20 min) of the same compound?
Answer: The CLbiliary was 7.2 mL/day/kg.

Question: What about the Intracellular concentration ([4]; 10 μM, donor 1, 20 min) of the same compound?
Answer: Its Intracellular concentration is 1.70 µM.

Question: What about the “Cellular accumulation Avg.” value [4, 5] of the same compound?
Answer: The value was 13.7 ± 1.8 pmol/mg.

Question: What about the “Total accumulation Avg.” value [4, 5] of the same compound?
Answer: The value was 14.0 ± 1.5 pmol/mg.

Question: What about the BEI ([4]; 10 μM, donor 2, 20 min) of the same compound?
Answer: Its BEI is 2.30%.

Question: And the CLbiliary ([4]; 10 μM, donor 2, 20 min)?
Answer: The CLbiliary was 5.8 mL/day/kg.

Question: What about the Intracellular concentration ([4]; 10 μM, donor 2, 20 min) of the same compound?
Answer: Its Intracellular concentration is 0.52 µM.

Question: And the “Cellular accumulation Avg.” value [4, 6]?
Answer: Its value is 4.17 ± 0.33 pmol/mg.

Question: And the “Total accumulation Avg.” value [4, 6]?
Answer: The value was 4.27 ± 0.46 pmol/mg.

Question: And the BEI ([4]; 10 μM, donor 3, 20 min)?
Answer: The BEI was 16.6%.

Question: And the CLbiliary ([4]; 10 μM, donor 3, 20 min)?
Answer: The CLbiliary was 18.7 mL/day/kg.

Question: And the Intracellular concentration ([4]; 10 μM, donor 3, 20 min)?
Answer: Its Intracellular concentration is 0.56 µM.

Question: What about the “Cellular accumulation Avg.” value [4, 7] of the same compound?
Answer: Its value is 4.53 ± 0.38 pmol/mg.

Question: What about the “Total accumulation Avg.” value [4, 7] of the same compound?
Answer: The value was 5.44 ± 3.31 pmol/mg.

Question: And the BEI [4, 8]?
Answer: Its BEI is 7.12 ± 4.76%.

Question: And the CLbiliary [4, 8]?
Answer: The CLbiliary was 10 ± 4.3 mL/day/kg.

Question: And the “Cellular accumulation Avg.” value [4, 8]?
Answer: The value was 7.47 ± 3.12 pmol/mg.

Question: And the Intracellular concentration [4, 8]?
Answer: Its Intracellular concentration is 0.926 ± 0.386 µM.

Question: What about the “Total accumulation Avg.” value [4, 8] of the same compound?
Answer: The value was 7.90 ± 3.07 pmol/mg.

Question: And the BEI ([4]; 250 μM, donor 1, 20 min)?
Answer: The BEI was 20.4%.

Question: And the CLbiliary ([4]; 250 μM, donor 1, 20 min)?
Answer: Its CLbiliary is 40.3 mL/day/kg.

Question: What about the Intracellular concentration ([4]; 250 μM, donor 1, 20 min) of the same compound?
Answer: The Intracellular concentration was 22.7 µM.
